Results taken from ChEMBL document CHEMBL1148530, “Discovery of new antitubercular oxazolyl thiosemicarbazones” (J Med Chem, 2006).
In brackets after ≈: the same amount, converted by molar mass. Activity calls are given as the source filed them. The rule behind the calls is not given here.

What follows are compounds tested on Vero (assay: Selectivity index, IC50 for Vero cell line/ MIC for multidrug resistant Mycobacterium tuberculosis).
Type: functional
Method in brief: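 Vero cells were exposed to compound at 62.5 µg/mL for 72 h. Viability was read by MTT conversion to formazan. Selectivity index is the Vero IC50 divided by the agar-dilution MIC against the listed strain.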

With S=C(NN=C(c1ccccc1)c1ccccc1)Nc1ncc(C2CCC2)o1 as the compound, how does the Selectivity index read?
The Selectivity index was over 1250.

These compounds were tested on Mycobacterium tuberculosis (assay: Antimycobacterial activity against multidrug resistant Mycobacterium tuberculosis).
Type: functional
Method in brief: (§1)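 MIC determined by agar dilution, following the NCCLS-recommended approach, in duplicate. Strains were M. tuberculosis H37Rv and a multidrug-resistant M. tuberculosis. Concentrations were tested up to 25 µg/mL.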

With S=C(NN=C(Cc1ccccc1)Cc1ccccc1)Nc1ncc(C2CCC2)o1 as the compound, how does the MIC read?
Its MIC is 6.25 µg/mL (≈ 15.4 µM).

With Oc1[nH]c2ccccc2c1/N=N/C(S)=N/c1ncc(C2CCC2)o1 as the compound, how does the MIC read?
Its MIC is 25 µg/mL (≈ 73.2 µM).

For C/C(=N\N=C(/S)Nc1ncc(C2CCC2)o1)c1ccc(N)cc1, which MIC is on record?
Its MIC is 0.78 µg/mL (≈ 2.37 µM).

How did the MIC turn out when CO[C@H]1/C=C/O[C@@]2(C)Oc3c(C)c(O)c4c(O)c(c(/C=N/N5CCN(C)CC5)c(O)c4c3C2=O)NC(=O)/C(C)=C\C=C\[C@H](C)[C@H](O)[C@@H](C)[C@@H](O)[C@@H](C)[C@H](OC(C)=O)[C@@H]1C [RIFAMPIN] was run?
The MIC was 3.12 µg/mL (≈ 3.79 µM).

Which MIC does the source give for CC[C@@H](CO)NCCN[C@@H](CC)CO [ETHAMBUTOL] here?
Its MIC is 25 µg/mL (≈ 122 µM).

With O=[N+]([O-])c1cccc(/C=N/N=C(\S)Nc2ncc(C3CCC3)o2)c1 as the compound, how does the MIC read?
The MIC was 0.78 µg/mL (≈ 2.26 µM).

For C/C(=N\N=C(/S)Nc1ncc(C2CCC2)o1)c1ccccc1, which MIC is on record?
The MIC was 3.12 µg/mL (≈ 9.92 µM).

S=C(NN=C(c1ccccc1)c1ccccc1)Nc1ncc(C2CCC2)o1 was tested. Which MIC did it give?
The MIC was 0.1 µg/mL (≈ 0.266 µM).

How did the MIC turn out when NNC(=O)c1ccncc1 [ISONIAZID] was run?
The MIC was 1.56 µg/mL (≈ 11.4 µM).

How did the MIC turn out when COc1cc(/C=N/N=C(\S)Nc2ncc(C3CCC3)o2)ccc1O was run?
Its MIC is 12.5 µg/mL (≈ 36.1 µM).

For O=[N+]([O-])c1ccc(/C=N/N=C(\S)Nc2ncc(C3CCC3)o2)cc1, which MIC is on record?
Its MIC is 0.39 µg/mL (≈ 1.13 µM).

With O=[N+]([O-])c1ccccc1/C=N/N=C(\S)Nc1ncc(C2CCC2)o1 as the compound, how does the MIC read?
The MIC was 0.78 µg/mL (≈ 2.26 µM).

With COc1ccc(/C=N/N=C(\S)Nc2ncc(C3CCC3)o2)cc1 as the compound, how does the MIC read?
Its MIC is 6.25 µg/mL (≈ 18.9 µM).

With Oc1ccccc1/C=N/N=C(\S)Nc1ncc(C2CCC2)o1 as the compound, how does the MIC read?
Its MIC is 6.25 µg/mL (≈ 19.8 µM).

For C/C(=N\N=C(/S)Nc1ncc(C2CCC2)o1)c1ccc(C)cc1, which MIC is on record?
Its MIC is 0.78 µg/mL (≈ 2.37 µM).

How did the MIC turn out when S=C(N/N=C(\c1ccccc1)c1ccc(Br)cc1)Nc1ncc(C2CCC2)o1 was run?
Its MIC is 0.05 µg/mL (≈ 0.11 µM).

How did the MIC turn out when C/C(=N\N=C(/S)Nc1ncc(C2CCC2)o1)c1ccccc1O was run?
Its MIC is 3.12 µg/mL (≈ 9.44 µM).

For CN(C)c1ccc(/C=N/N=C(\S)Nc2ncc(C3CCC3)o2)cc1, which MIC is on record?
Its MIC is 3.12 µg/mL (≈ 9.08 µM).

How did the MIC turn out when C/C(=N\N=C(/S)Nc1ncc(C2CCC2)o1)c1ccc(O)cc1 was run?
The MIC was 3.12 µg/mL (≈ 9.44 µM).

COc1c(N2CCNC(C)C2)c(F)cc2c(=O)c(C(=O)O)cn(C3CC3)c12 (stereo unspecified) [GATIFLOXACIN] was tested. Which MIC did it give?
Its MIC is 6.25 µg/mL (≈ 16.6 µM).

With S=C(N/N=C/c1ccc(Cl)cc1)Nc1ncc(C2CCC2)o1 as the compound, how does the MIC read?
Its MIC is 1.56 µg/mL (≈ 4.66 µM).

Which MIC does the source give for Cc1ccc(/C=N/N=C(\S)Nc2ncc(C3CCC3)o2)cc1 here?
Its MIC is 3.12 µg/mL (≈ 9.92 µM).

How did the MIC turn out when C/C(=N\N=C(/S)Nc1ncc(C2CCC2)o1)c1ccc([N+](=O)[O-])cc1 was run?
The MIC was 0.2 µg/mL (≈ 0.556 µM).

Oc1[nH]c2ccc(F)cc2c1/N=N/C(S)=N/c1ncc(C2CCC2)o1 was tested. Which MIC did it give?
The MIC was 12.5 µg/mL (≈ 34.8 µM).

These compounds were tested on Mycobacterium tuberculosis (assay: Antimycobacterial activity against multidrug resistant Mycobacterium tuberculosis at 25 ug/ml).
Type: functional, organism-based
Method in brief: as §1

Which Activity does the source give for N/N=C(\S)Nc1ncc(C2CCC2)o1 here?
Its Activity is “inactive”.
